Laboratory results from ChEMBL document CHEMBL4808254, “Further SAR studies on natural template based neuroprotective molecules for the treatment of Alzheimer's disease” (Bioorg Med Chem, 2021).
Active and inactive are the calls of the source. The rule behind the calls is not given here.

Key:
Cholinesterase = Cholinesterase (Equus caballus, UniProt P81908); experiment: Inhibition of equine serum BChE using butyrylthiocholine iodide as substrate preincubated with enzyme for 30 mins followed by substrate addition and measured after 30 mins by Ellman's method; type: cell-free
Summary of the method: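 Equine BChE (0.06 U/mL) preincubated with a range of inhibitor concentrations, 37 °C, 30 min. BTCI (15 mM) then added for 30 min, followed by DTNB (1.5 mM). A415 recorded. Mean ± SD of two or three independent experiments, each in triplicate.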

Acetylcholinesterase [1] = target: T1, Acetylcholinesterase (Homo sapiens, UniProt P22303); experiment: Inhibition of AChE in human erythrocytes using acetylthiocholine iodide as substrate at 20 uM preincubated with enzyme for 30 mins followed by substrate addition and measured after 30 mins by Ellman's method relative to control; type: cell-based; details: Erythrocyte, time 60.0 min
Summary of the method: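 hAChE (0.022 U/mL) preincubated with inhibitor at 20 µM, 37 °C, 30 min. ATCI (1.5 mM) then added and incubated a further 30 min, followed by DTNB (0.15 mM). Absorbance read at 415 nm. % inhibition = [(Ac − Ai)/Ac] × 100 against an uninhibited enzyme. Mean ± SD of two or three experiments run in triplicate.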

Acetylcholinesterase [2] = target: T1, Acetylcholinesterase; experiment: Inhibition of AChE in human erythrocytes using acetylthiocholine iodide as substrate preincubated with enzyme for 30 mins followed by substrate addition and measured after 30 mins by Ellman's method; type: cell-based, Erythrocyte
[3] = Antioxidant activity assessed as DPPH radical scavenging activity at 20 uM measured after 25 mins by microplate reader based assay relative to control; type: functional
Summary of the method: (§1)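 Test compound at serial concentrations (single 20 µM for percent values) mixed 1:1 with 200 µM DPPH in methanol; 25 min at 37 °C with shaking at 300 rpm; absorbance read at 517 nm. Percent scavenging taken against DPPH control; IC50 is the concentration that removes 50% of radical. Mean ± SD of three independent experiments.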

[4] = Antioxidant activity assessed as DPPH radical scavenging activity measured after 25 mins by microplate reader based assay; type: functional; summary of the method: as §1
[5] = Metal chelating activity assessed as compound-Fe3+ complex formation at 600 uM measured after 24 hrs at pH 7.4 in presence Fecl3.6H2O by UV-Vis spectroscopic analysis
Summary of the method: (§2)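 600 µM compound and 600 µM FeCl3·6H2O, both in methanol, mixed in equal volume and shaken at 1000 rpm for 24 h at 25 °C, then UV-scanned. For pH 7.4, diluted DIPEA added before rescanning. Spectra recorded from 300 to 700 nm, with the d–d region at 400–700 nm. Run in duplicate.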

[6] = Permeability of the compound in PBS buffer at pH 7.4 at 500 uM incubated for 18 hrs by PAMPA-BBB assay
N2a [7] = experiment: Cytotoxicity against mouse N2a cells assessed as effect on cell viability at 0.01 to 20 uM measured after 24 hrs by MTT assay; type: cell-based; details: dose 0.01-20 µM
Summary of the method: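 Neuro2a cells seeded at 1 × 10^4/well and left overnight to adhere. Exposed to 0.01, 0.1, 1, 2.5, 5, 10 or 20 µM in triplicate for 24 h at 37 °C in 5% CO2. Viability then read by MTT and expressed as percent of untreated cells. Mean ± SE of three independent experiments.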

[8] = Metal chelating activity assessed as compound-Fe3+ complex formation at 600 uM measured after 24 hrs at pH 4.2 in presence Fecl3.6H2O by UV-Vis spectroscopic analysis; summary of the method: as §2
[9] = target: Cholinesterase (Equus caballus) (UniProt P81908); experiment: Mixed inhibition of equine serum BChE using different concentration of butyrylthiocholine iodide as substrate preincubated with enzyme for 30 mins by Lineweaver-Burk plot analysis; type: cell-free
Summary of the method: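 eqBChE preincubated with inhibitor at three concentrations, 37 °C, 30 min. BTCI added at 5, 10, 15, 20 and 25 mM, then DTNB (1.5 mM). Absorbance read at 415 nm. Double-reciprocal 1/[S] vs 1/V plots used to assign inhibition type. Duplicate runs; mean ± SD of two independent experiments.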

N2a [10] = experiment: Neuroprotective activity against H2O2-induced neurotoxicity in mouse N2a cells assessed as increase in cell viability at 1 to 20 uM preincubated for 24 hrs followed by co-incubation with H2O2 and measured after 24 hrs by MTT assay; type: functional, cell-based; details: dose 1-20 µM, time 48.0 hrs
Summary of the method: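 N2a cells seeded at 1 × 10^4/well and left overnight. Pre-incubated 24 h with 1, 2.5, 5, 10 or 20 µM, then co-incubated with 600 µM H2O2 for a further 24 h. MTT added for 4 h at 37 °C and formazan extracted in 0.04 N HCl/isopropanol for 1 h. OD read at 570 nm; viability as percent of untreated control. Three independent experiments, mean ± SEM.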

Mus musculus = experiment: Reversal of scopolamine induced cognitive memory impairment in C57BL/6 mouse assessed as escape latency time at 10 mg/kg, po administered 30 mins prior to scopolamine injection daily for 14 days by Morris water maze test (reference value: 50.11 +/-5.91 secs); type: functional; details: time 14 day
Acetylcholinesterase [11] = target: T1, Acetylcholinesterase; experiment: Mixed inhibition of human erythrocyte AChE using different concentration of acetylthiocholine iodide as substrate preincubated with enzyme for 30 mins by Lineweaver-Burk plot analysis; type: tissue-based
Summary of the method: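 hAChE preincubated with inhibitor at three concentrations, 37 °C, 30 min. ATCI added at 0.5, 1.0, 1.5, 2.0 and 2.5 mM, then DTNB (0.15 mM). A415 recorded. Lineweaver-Burk double-reciprocal analysis used to assign the mechanism. Duplicate runs; mean ± SD of two independent experiments.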

[12] = Metal chelating activity assessed as mole fraction required to show 1:1 stoichiometry for compound-Fe3+ complex formation measured after 24 hrs in presence Fecl3.6H2O by Job's plot analysis
Summary of the method: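 Stoichiometry by molar-ratio titration of compound against FeCl3 in methanol (0–10 ratio) at room temperature with UV spectra recorded. Job's plot built from Fe(III) mole fraction against absorbance. Means of duplicate runs.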

[13] = target: Cholinesterase (Equus caballus) (UniProt P81908); experiment: Inhibition of equine serum BChE using butyrylthiocholine iodide as substrate at 20 uM preincubated with enzyme for 30 mins followed by substrate addition and measured after 30 mins by Ellman's method relative to control; type: cell-free; details: time 60.0 min
Summary of the method: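 Equine BChE (0.06 U/mL) preincubated with inhibitor at 20 µM, 37 °C, 30 min. BTCI (15 mM) then added and incubated a further 30 min, followed by DTNB (1.5 mM). Absorbance read at 415 nm. % inhibition taken relative to an enzyme-only control. Mean ± SD of two or three experiments run in triplicate.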

Cholinesterase (Equus caballus), sequence (P81908 whole entry): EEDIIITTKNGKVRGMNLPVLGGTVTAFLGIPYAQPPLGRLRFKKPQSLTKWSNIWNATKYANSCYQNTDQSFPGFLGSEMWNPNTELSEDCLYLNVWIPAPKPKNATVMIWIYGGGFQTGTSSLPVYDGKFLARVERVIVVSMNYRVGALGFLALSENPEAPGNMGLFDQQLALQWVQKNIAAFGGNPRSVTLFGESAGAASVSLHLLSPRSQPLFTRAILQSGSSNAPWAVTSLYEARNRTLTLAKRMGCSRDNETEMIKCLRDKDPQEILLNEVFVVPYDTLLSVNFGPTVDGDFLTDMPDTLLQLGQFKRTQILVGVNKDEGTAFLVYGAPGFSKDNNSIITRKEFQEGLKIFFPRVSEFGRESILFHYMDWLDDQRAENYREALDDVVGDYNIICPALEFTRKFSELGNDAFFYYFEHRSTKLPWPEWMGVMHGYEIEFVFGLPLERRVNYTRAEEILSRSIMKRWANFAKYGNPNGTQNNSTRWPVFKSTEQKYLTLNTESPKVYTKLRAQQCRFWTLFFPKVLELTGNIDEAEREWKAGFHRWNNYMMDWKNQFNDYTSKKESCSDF
Cholinesterase, sequence (P81908 whole entry): as above
T1 sequence (P22303 whole entry): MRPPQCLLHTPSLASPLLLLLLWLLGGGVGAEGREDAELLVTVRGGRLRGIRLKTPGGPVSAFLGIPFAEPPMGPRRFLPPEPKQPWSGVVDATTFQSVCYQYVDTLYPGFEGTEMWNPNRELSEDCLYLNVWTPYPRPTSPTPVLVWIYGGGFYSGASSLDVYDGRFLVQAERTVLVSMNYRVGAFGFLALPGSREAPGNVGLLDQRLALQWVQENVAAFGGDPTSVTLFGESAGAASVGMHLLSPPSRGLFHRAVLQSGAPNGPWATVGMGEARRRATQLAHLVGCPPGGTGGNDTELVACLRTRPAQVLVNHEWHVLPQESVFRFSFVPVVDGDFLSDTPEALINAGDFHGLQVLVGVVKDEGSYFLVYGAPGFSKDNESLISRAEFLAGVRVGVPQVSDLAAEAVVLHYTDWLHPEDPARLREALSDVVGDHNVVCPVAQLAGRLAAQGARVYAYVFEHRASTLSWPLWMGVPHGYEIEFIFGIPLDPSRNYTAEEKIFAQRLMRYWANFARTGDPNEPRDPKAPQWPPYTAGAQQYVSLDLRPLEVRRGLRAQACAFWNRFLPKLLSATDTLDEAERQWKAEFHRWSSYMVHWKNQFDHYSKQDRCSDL

SMILES | IC50 (Cholinesterase) [µM] | inhibition (Acetylcholinesterase [1]) [%] | IC50 (Acetylcholinesterase [2]) [µM] | Activity [3] [%] | IC50 [4] [µM] | other results
COc1cc(/C=C/C(=O)N2CCN(Cc3ccccc3Cl)CC2)ccc1O | 15.2 | 47 |  |  |  | 
COc1cc(/C=C/C(=O)NCCC(=O)Nc2ccc(Cl)cc2)ccc1O | 7.13 |  | 5.32 | 18.7 | 84.2 | 
COc1cc(/C=C/C(=O)NCC(=O)NCCc2c[nH]c3ccccc23)ccc1O | 3.14 |  | 1.42 | 38.5 | 29.1 | 
COc1cc(/C=C/C(=O)N2CCN(Cc3cccc(Cl)c3)CC2)ccc1O | 14.8 |  | 15.4 | 23.1 | 61.5 | 
COc1cc(/C=C/C(=O)NCC(=O)NCCc2c[nH]c3ccc(Cl)cc23)ccc1O | 1.29 |  | 0.84 | 47.3 | 23.6 | 
COc1ccc2[nH]cc(CCNC(=O)CNC(=O)/C=C/c3ccc(O)c(OC)c3)c2c1 | 1.23 |  | 0.96 | 51.9 | 20.2 | Activity [5]: Active; Papp at 18 h, 500 µM [6]: 8.51 ×10⁻⁶ cm/s; Activity (N2a [7]): Non-Toxic; Activity [8]: Active; inhibition [9]: Active; Activity (N2a [10]): Active; Time (Mus musculus): 32.28 s; inhibition (Acetylcholinesterase [11]): Active; Activity [12]: 50%
COc1cc(/C=C/C(=O)NCC(=O)Nc2ccc3[nH]ccc3c2)ccc1O |  |  |  |  | 57.4 | 
COc1cc(/C=C/C(=O)N2CCN(Cc3ccc(C)cc3)CC2)ccc1O | 14.8 | 43.2 |  |  |  | 
COc1cc(/C=C/C(=O)N2CCN(Cc3ccccc3F)CC2)ccc1O | 15.9 | 34.2 |  |  |  | 
COc1cccc(NC(=O)CCNC(=O)/C=C/c2ccc(O)c(OC)c2)c1 | 11.3 |  | 2.41 | 21.3 |  | 
COc1cc(/C=C/C(=O)O)ccc1O [FERULATE] |  | 15.1 |  | 33.1 | 58.3 | inhibition [13]: 17.1%
COc1cc(/C=C/C(=O)N2CCN(Cc3ccc(F)cc3)CC2)ccc1O | 14.8 |  | 14.5 | 23.1 | 51.9 | 
COc1cc(/C=C/C(=O)N2CCN(Cc3ccc(C#N)cc3)CC2)ccc1O | 15.6 | 39.4 |  |  |  | 
COc1cc(/C=C/C(=O)NCCC(=O)Nc2ccccc2)ccc1O | 16.4 |  | 14.8 | 10.6 | 95.6 | 
COc1cccc(N2CCN(C(=O)/C=C/c3ccc(O)c(OC)c3)CC2)c1 |  |  |  |  | 62 | 
COc1cc(/C=C/C(=O)N2CCN(Cc3ccccc3)CC2)ccc1O |  |  | 13.3 | 38.4 | 31.3 | inhibition [13]: 45.1%
COc1cc(/C=C/C(=O)N2CCN(Cc3cccc([N+](=O)[O-])c3)CC2)ccc1O | 14.6 | 38.8 |  |  |  | 
COc1cc(/C=C/C(=O)N2CCN(Cc3cccc(C)c3)CC2)ccc1O | 14.7 | 45.5 |  | 26.3 | 66 | 
COc1cc(/C=C/C(=O)N2CCN(Cc3ccc(Cl)cc3)CC2)ccc1O | 15.9 | 37.3 |  | 32.4 | 62.4 | 
COc1cc(/C=C/C(=O)N2CCN(Cc3cccc(C#N)c3)CC2)ccc1O | 14.7 | 42.4 |  |  |  | 
COc1cccc(CN2CCN(C(=O)/C=C/c3ccc(O)c(OC)c3)CC2)c1 |  |  | 15.2 |  |  | inhibition [13]: 49.1%
COc1ccc(CN2CCN(C(=O)/C=C/c3ccc(O)c(OC)c3)CC2)cc1 |  |  | 16.4 | 30.5 | 46.4 | inhibition [13]: 45.1%
COc1cc(/C=C/C(=O)N2CCN(Cc3ccccc3C#N)CC2)ccc1O | 14.9 | 45.4 |  |  |  | 
COc1cc(/C=C/C(=O)N2CCN(Cc3cccc(F)c3)CC2)ccc1O | 14 |  | 13.1 | 40.2 | 26.6 | Papp at 18 h, 500 µM [6]: 9.57 ×10⁻⁶ cm/s; inhibition [9]: Active; inhibition (Acetylcholinesterase [11]): Active
COc1cc(/C=C/C(=O)N2CCN(Cc3ccccc3C)CC2)ccc1O | 15.1 | 43.1 |  |  |  | 
